Numbered stars: 1 amine (or outer) side, 2 acyl side, 3 side chain; on linkers, the order of the positions; unused ones are H or OH. Square brackets hold non-standard residues; d marks the D form. Peptide text beside a SMILES is read from it. LeuΨ(S-CHOHCH2)Ala = CC(C)C[C@H](N[*:1])[C@@H](O)C[C@@H](C)C(=O)[*:2]
Tests used:
Homo sapiens = species: Homo sapiens; assay: Selectivity ratio of Ki(app) for human recombinant BACE2 to Ki for human recombinant BACE1
[1] = Half life in human serum by HPLC-FLU analysis; format: ADME, cell-free
Outline: (§1)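 Peptide solution (50 µM in PBS, 2% DMSO) was mixed 1:4 with human serum or 10% mouse brain homogenate (PBS, 0.5% Triton X-100) and incubated at 37 °C for varying times. Reactions were stopped with acetonitrile and proteins spun out. Intact peptide was quantified by HPLC-FLU against per-compound calibration curves, following decay to about 50%. t1/2 was interpolated from a monophasic model fit; n = 3.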

[2] = Half life in mouse brain by HPLC-FLU analysis; format: ADME, tissue-based; outline: as §1
[3] = Cytotoxicity against human Caco2 cells assessed as cell viability at 25 to 50 uM after 4 to 24 hrs by MTS assay; format: cell-based; conditions: Caco-2 cells, read-out: Activity
Outline: (§2)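 Confluent Caco-2 cells (passage 26 to 41, grown in high-glucose DMEM with 10% FBS and 1% non-essential amino acids) exposed to test compounds from 2.5 nM to 50 µM in DMEM with 0.5% FBS for 4 h or 24 h. Medium replaced by MTS, 4 h at 37 °C, absorbance read at 490 nm. Viability given as % of cells in 0.5% FBS DMEM.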

Caco-2 = assay: Cytotoxicity against human Caco2 cells assessed as cell viability at 25 to 50 uM after 24 hrs by MTS assay; format: cell-based; conditions: caco-2, 24 h; outline: as §2
Brain [4] = assay: Retention time of the compound in female mouse brain treated with 0.53 mg/kg, iv (3S,6S,9S,12S,15S,18S,21R,23S,24S,27S,30S,33S)-33-acetamido-15-benzyl-3-carbamoyl-6-(2-carboxyethyl)-27-(carboxymethyl)-23-hydroxy-12-(4-hydroxybenzyl)-24,30-diisobutyl-18-isopropyl-9,21-dimethyl-5,8,11,14,17,20,26,29,32-nonaoxo-4,7,10,13,16,19,25,28,31-nonaazahexatriacontane-1,36-dioic acid by HPLC-FLU analysis; format: ADME, organism-based; conditions: in vivo
Outline: (§3)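 Female mice (8–12 weeks, 22–37 g) and male Wistar rats (8–12 weeks, 182–201 g) were fasted 24 h, then dosed iv at 0.53 mg/kg in PBS, in triplicate. Animals were sacrificed at 0.5, 1 and 2 h under pentobarbital. Blood was taken by cardiac puncture and brains perfused with chilled saline. Serum was acetonitrile-precipitated. Whole mouse brain, or rat cortex and hippocampus, was homogenized with an internal standard, HPLC-purified, then analysed by HPLC-FLU and ESI LC-MS.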

Brain [5] = assay: Drug formation in female mouse brain treated with 0.53 mg/kg, iv (3S,6S,9S,12S,15S,18S,21R,23S,24S,27S,30S,33S)-33-acetamido-15-benzyl-3-carbamoyl-6-(2-carboxyethyl)-27-(carboxymethyl)-23-hydroxy-12-(4-hydroxybenzyl)-24,30-diisobutyl-18-isopropyl-9,21-dimethyl-5,8,11,14,17,20,26,29,32-nonaoxo-4,7,10,13,16,19,25,28,31-nonaazahexatriacontane-1,36-dioic acid measured up to 2 hrs by HPLC-FLU/LC-MS …; format: ADME, organism-based; conditions: in vivo
Serum [6] = assay: Drug formation in Wistar rat serum treated with 0.53 mg/kg, iv (3S,6S,9S,12S,15S,18S,21R,23S,24S,27S,30S,33S)-33-acetamido-15-benzyl-3-carbamoyl-6-(2-carboxyethyl)-27-(carboxymethyl)-23-hydroxy-12-(4-hydroxybenzyl)-24,30-diisobutyl-18-isopropyl-9,21-dimethyl-5,8,11,14,17,20,26,29,32-nonaoxo-4,7,10,13,16,19,25,28,31-nonaazahexatriacontane-1,36-dioic acid measured after 2 hrs by HPLC-FLU/LC-MS …; format: ADME, organism-based; conditions: in vivo
[7] = Drug uptake in female mouse brain at 0.53 mg/kg, iv up to 1 hr by HPLC-FLU analysis; format: ADME, organism-based; conditions: read-out: Drug uptake; outline: as §3
Cortex [8] = assay: Drug formation in Wistar rat brain cortex treated with 0.53 mg/kg, iv (3S,6S,9S,12S,15S,18S,21R,23S,24S,27S,30S,33S)-33-acetamido-15-benzyl-3-carbamoyl-6-(2-carboxyethyl)-27-(carboxymethyl)-23-hydroxy-12-(4-hydroxybenzyl)-24,30-diisobutyl-18-isopropyl-9,21-dimethyl-5,8,11,14,17,20,26,29,32-nonaoxo-4,7,10,13,16,19,25,28,31-nonaazahexatriacontane-1,36-dioic acid measured after 2 hrs by …; format: ADME, organism-based; conditions: in vivo
Brain [9] = assay: Retention time of the compound in female mouse brain at 0.53 mg/kg, iv by HPLC-FLU analysis; format: ADME, organism-based; conditions: in vivo; outline: as §3
Serum [10] = assay: Metabolic stability in female mouse serum at 0.53 mg/kg, iv by HPLC-FLU analysis; format: ADME, organism-based; conditions: in vivo; outline: as §3
Cortex [11] = assay: Metabolic stability in Wistar rat brain cortex at 0.53 mg/kg, iv after 2 hrs by HPLC-FLU analysis; format: ADME, organism-based; conditions: in vivo; outline: as §3
Serum [12] = assay: Metabolic stability in Wistar rat serum at 0.53 mg/kg, iv after 2 hrs by HPLC-FLU analysis; format: ADME, organism-based; conditions: in vivo; outline: as §3

SMILES	Ratio (Homo sapiens)	half-life [1]	half-life [2]	viability at up to 50 µM [3]	Activity (Caco-2)	viability at 50 µM [3]	Retention_time (Brain [4])	Drug metabolism (Brain [5])	Drug metabolism (Serum [6])	concentration at 1 h [7]	Drug metabolism (Cortex [8])	Retention_time (Brain [9])	Stability (Serum [10])	Stability (Cortex [11])	Stability (Serum [12])
CC(C)C[C@H](NC(=O)[C@@H](N)CCC(=O)O)C(=O)N[C@@H](CC(=O)O)C(=O)N[C@@H](CC(C)C)[C@@H](O)C[C@@H](C)C(=O)N[C@H](C(=O)N[C@@H](Cc1ccccc1)C(=O)N[C@@H](Cc1ccc(O)cc1)C(=O)N[C@@H](C)C(=O)N[C@@H](CCC(=O)O)C(=O)N[C@@H](CC(=O)O)C(N)=O)C(C)C (H-ELD[LeuΨ(S-CHOHCH2)Ala]VFYAED-NH2)	7.5	2.1 h	2.3 h	> 80%	Non-toxic										
CC(C)C[C@H](NC(=O)[C@@H](N)CCC(=O)O)C(=O)N[C@@H](CC(=O)O)C(=O)N[C@@H](CC(C)C)[C@@H](O)C[C@@H](C)C(=O)N[C@H](C(=O)N[C@@H](CCC(=O)O)C(=O)N[C@@H](Cc1ccccc1)C(=O)O)C(C)C (H-ELD[LeuΨ(S-CHOHCH2)Ala]VEF-OH)		2.2 h	5.8 h		Non-toxic	> 80%									
CC(C)C[C@H](NC(=O)[C@@H](N)CCC(=O)O)C(=O)N[C@@H](CC(=O)O)C(=O)N[C@@H](CC(C)C)[C@@H](O)C[C@@H](C)C(=O)N[C@H](C(=O)N[C@@H](Cc1ccccc1)C(=O)N[C@@H](Cc1ccc(O)cc1)C(=O)N[C@@H](C)C(=O)N[C@@H](CCC(=O)O)C(=O)N[C@@H](CC(=O)O)C(=O)O)C(C)C (H-ELD[LeuΨ(S-CHOHCH2)Ala]VFYAED-OH)	7.5	3 h	6 h				22.9 min	metabolite_detected	metabolite_detected	20 nM	metabolite_detected				
CC(=O)N[C@@H](CCC(=O)O)C(=O)N[C@@H](CC(C)C)C(=O)N[C@@H](CC(=O)O)C(=O)N[C@@H](CC(C)C)[C@@H](O)C[C@@H](C)C(=O)N[C@H](C(=O)N[C@@H](Cc1ccccc1)C(=O)N[C@@H](Cc1ccc(O)cc1)C(=O)N[C@@H](C)C(=O)N[C@@H](CCC(=O)O)C(=O)N[C@@H](CC(=O)O)C(N)=O)C(C)C (Ac-ELD[LeuΨ(S-CHOHCH2)Ala]VFYAED-NH2)	9.2	6 h	3.43 h		Non-toxic	> 80%						23.6 min	Unstable	Unstable	Stable
CC(C)C[C@H](NC(=O)[C@@H](N)CCC(=O)O)C(=O)N[C@@H](CC(=O)O)C(=O)N[C@@H](CC(C)C)[C@@H](O)C[C@@H](C)C(=O)N[C@H](C(=O)N[C@@H](Cc1ccccc1)C(=O)N[C@@H](Cc1ccccc1)C(=O)N[C@@H](C)C(=O)N[C@@H](CCC(=O)O)C(=O)N[C@@H](CC(=O)O)C(N)=O)C(C)C (H-ELD[LeuΨ(S-CHOHCH2)Ala]VFFAED-NH2)	3.7				Non-toxic	> 80%									
